Data set [1] has as its system N2a cells. The data set is described as follows: MTT cytotoxicity assay. It counts as cell-based. As to conditions: oligomeric peptide, one day after addition. A general note: Tetrazolium dyes change colour on reduction, which living cells bring about.
Data set [2] in a line: Atomic force microscopy of oligomers. It counts as physicochemical.
Data set [3] deals with AβO. The data set is described as follows: EPR of position 264 spin-labeled apoE with HDL or VLDL, with or without AβO. It counts as binding. The conditions noted are these: for EPR response to AβO in presence of HDL / VLDL: apoE 30 μM, HDL or VLDL 850 mg/dL, oligomeric Aβ(1-40) 100 μM, one hour at 37 °C; for EPR response to HDL / VLDL without AβO: apoE spin-labeled at 264, HDL or VLDL, Supplemental Figure S2. The method in brief: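 Human apoE isoforms (Cys at 264) expressed in E. coli BL21(DE3)AI, purified from inclusion bodies in 8 M urea, labeled with MTS-SL and refolded into PBS pH 7.4. HDL or VLDL came from postprandial human plasma by ultracentrifugation. […] Samples were incubated, then run as X-band EPR (loop-gap resonator, sealed quartz capillary), with vehicle controls.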

The test system of data set [4] is Aβ^(26TOAC). The data set is described as follows: EPR of Aβ^. As to conditions: apoE 30 μM; 40 μM Aβ (1 part Aβ^(26TOAC) to 3 parts native Aβ(1-40)), scanned immediately after introduction into aqueous buffer. It counts as binding.
Data set [5] has as its system Aβ. As to conditions: cited from earlier work.
The nature of data set [6]: Circular dichroism of spin-labeled apoE. It counts as physicochemical. As to conditions: spin-labeled W264C apoE4 vs wt apoE4; Supplementary Material. Background: CD spectra are sensitive to the conformation of chiral molecules.
The subject of data set [7] is VLDL and HDL. The conditions noted are these: ref [10]; cited from earlier work.
Data set [8] relates to neuronal death / neurite outgrowth. The conditions noted are these: independent of Aβ; ref [15]; cited from earlier work.
The test system of data set [9] is Aβ fibrils. The conditions noted are these: in vitro; ref [19]; cited from earlier work.

Data on four substances can be found in PMC3016465 (Proteins, 2011).

“Also recorded” adds a separate entry of the source.

For “Aβ(1-40): native Aβ(1-40) peptide (Bachem Cat # 1194.0001)”, in [1], the cell death is 60-75%.
As for AβO: soluble Aβ oligomer, the “time to formation of fibrillar aggregates after spotting” value in data set [2] (AFM, AβO 50 μM, on mica surface) was at most 1 min. The “average volume of initial AβO species” value in data set [2] (AFM, set of 11, assuming simple spherical particle) came to 203 ± 26 nm^3. In addition, the “upper limit of oligomer size” value in data set [2] (efficient packing of the peptide in the particle is unlikely) was ≤ 30 -mer. In addition, the “protein mass of AβO particle” value in data set [2] (estimated from AFM volume, if packed similar to a globular protein) is ~ 160 kD.
For the substance “E3-like protein: apoE3-like protein: R112->S mutation in the apoE4-W264C template”, in data set [3], the “EPR response to AβO in presence of HDL / VLDL” value is given as “the influence of AβO on the E3-like protein is clearly greater in the presence of HDL”; the “EPR response to HDL / VLDL without AβO” value was “becomes more ordered; where the spectra of spin-labeled 264 are similarly broadened by HDL and VLDL”. Moreover, the “effect of apoE on the Aβ^(26TOAC) EPR spectrum” value in data set [4] was “Only the E3-like protein induces a broadening of the Aβ^(26TOAC) spectra”. The “propensity to form SDS-resistant complex with Aβ” value in data set [5] (E3-like mutant (Cys112→Ser) relative to apoE4, ref [29]) is “higher (relative to apoE4) propensity to form an SDS-resistant complex with Aβ”.
In the case of “apoE4: h_apoE4 protein containing the W264->Cys (apoE4-W264C) substitution”, in data set [6], the “CD analysis of spin-labeled protein” value was “indistinguishable from wt apoE4”. Also, the “lipoprotein preference” value in data set [7] was “preference of E4 to bind VLDL over HDL”. In data set [3], the “EPR response to AβO in presence of HDL / VLDL” value is “slightly stronger binding effect of apoE4 to AβO in the presence of VLDL than HDL”; the “EPR response to HDL / VLDL without AβO” value was “shows little change with HDL, and a slight increase in amplitude with VLDL”. Besides, the “effect of apoE on the Aβ^(26TOAC) EPR spectrum” value in [4] is listed as “produces a spectrum that is identical to TOAC-labeled sample added to PBS alone; also recorded: had no significant effect on the Aβ^(26TOAC) spectrum”. Besides, the “neuronal death” value in data set [8] is “induces neuronal death and forms large fibril-like assemblies”. Moreover, in data set [5] (in vitro, ref [13]), the “association with Aβ, SDS-resistant apoE-Aβ on gels” value is “higher apoE4 association in vitro”. Further, the “affinity of lipid-free apoE4 for Aβ vs apoE3” value in data set [5] (lipid-free apoE, ref [14],[19]) was “binds Aβ with a higher affinity than apoE3 and promotes fibrillization of Aβ”. In addition, the “stimulation of Aβ fibril assembly” value in data set [9] was “in vitro assembly of Aβ fibrils is stimulated by apoE, and more so by the E4 isoform”.
